# Experimental data taken from ChEMBL document CHEMBL4138228, “Substituted carbamothioic amine-1-carbothioic thioanhydrides as novel trichomonicidal fungicides: Design, synthesis, and biology” (Eur J Med Chem, 2018).
# Legend:
# [1] = system: Trichophyton mentagrophytes; experiment: Antifungal activity against Trichophyton mentagrophytes after 48 hrs by broth microdilution method; type: functional
# Method in brief: (§1)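 Broth microdilution per NCCLS guidelines in MOPS-buffered RPMI 1640; starting inoculum 1-5 x 10^3 CFU/mL; plates incubated at 35 °C; MIC recorded after 48 h; fluconazole as reference; experiments repeated three times.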
# Cryptococcus neoformans = experiment: Antifungal activity against Cryptococcus neoformans after 48 hrs by broth microdilution method; type: functional; method in brief: as §1
# Candida albicans [2] = experiment: Antifungal activity against Candida albicans patient isolate after 48 hrs by broth microdilution method; type: functional; method in brief: as §1
# [3] = Selectivity index, ratio of IC50 for human HeLa cells to MIC for metronidazole-resistant Trichomonas vaginalis CDC085 ATCC 50143; type: toxicity; conditions: read-out: Selectivity Index
# [4] = Selectivity index, ratio of IC50 for human HeLa cells to MIC for metronidazole-susceptible Trichomonas vaginalis; type: toxicity; conditions: read-out: Selectivity Index
# Trichomonas vaginalis [5] = experiment: Antitrichomonas activity against metronidazole-resistant Trichomonas vaginalis CDC085 ATCC 50143 assessed as decrease in cell viability after 48 hrs by trypan blue exclusion method; type: functional; conditions: CDC085 ATCC 50143, 48 h
# Candida albicans [6] = experiment: Antifungal activity against Candida albicans ATCC 66027 after 48 hrs by broth microdilution method; type: functional; conditions: ATCC 66027, 48 h; method in brief: as §1
# Trichomonas vaginalis [7] = experiment: Antitrichomonas activity against metronidazole-susceptible Trichomonas vaginalis assessed as decrease in cell viability after 48 hrs by trypan blue exclusion method; type: functional
# Candida albicans [8] = experiment: Antifungal activity against Candida albicans ATCC 14053 after 48 hrs by broth microdilution method; type: functional; conditions: ATCC 14053, 48 h; method in brief: as §1
# Candida albicans [9] = experiment: Antifungal activity against Candida albicans ATCC 10231 after 48 hrs by broth microdilution method; type: functional; conditions: ATCC 10231, 48 h; method in brief: as §1
# Trichomonas vaginalis [10] = experiment: Potency index, ratio of metronidazole MIC to test compound MIC for metronidazole-resistant Trichomonas vaginalis CDC085 ATCC 50143; type: functional
# Candida parapsilosis = experiment: Antifungal activity against Candida parapsilosis ATCC 22019 after 48 hrs by broth microdilution method; type: functional; conditions: Lodderomyces parapsilosis, ATCC 22019, 48 h; method in brief: as §1
# Sporothrix schenckii = experiment: Antifungal activity against Sporothrix schenckii after 48 hrs by broth microdilution method; type: functional; method in brief: as §1
# Nakaseomyces glabratus = experiment: Antifungal activity against Candida glabrata ATCC 2001 after 48 hrs by broth microdilution method; type: functional; conditions: ATCC 2001, 48 h; method in brief: as §1
# Candida albicans [11] = experiment: Antifungal activity against Candida albicans MTCC 183 after 48 hrs by broth microdilution method; type: functional; conditions: MTCC 183, 48 h; method in brief: as §1
# HeLa = experiment: Cytotoxicity against human HeLa cells after 24 hrs by MTT assay; type: cell-based
Compound,MIC [1],MIC (Cryptococcus neoformans),MIC (Candida albicans [2]),selectivity ratio [3],selectivity ratio [4],MIC (Trichomonas vaginalis [5]),MIC (Candida albicans [6]),MIC (Trichomonas vaginalis [7]),MIC (Candida albicans [8]),MIC (Candida albicans [9]),Ratio (Trichomonas vaginalis [10]),MIC (Candida parapsilosis),MIC (Sporothrix schenckii),MIC (Nakaseomyces glabratus),MIC (Candida albicans [11]),IC50 (HeLa)
CC1CCCN(C(=S)SC(=S)N(C)C)C1 (centres undefined),23.9 µM,47.7 µM,23.9 µM,30,60,95.4 µM,47.7 µM,47.7 µM,95.4 µM,95.4 µM,1.5 - 3.8,23.9 µM,23.9 µM,95.4 µM,47.7 µM,2.9 mM
CCN(C)C(=S)SC(=S)N(C)C,56.3 µM,225 µM,113 µM,9,18,225 µM,28.1 µM,113 µM,113 µM,113 µM,1.5 - 3.8,113 µM,56.3 µM,113 µM,56.3 µM,2.07 mM
CN(C)C(=S)SC(=S)N1CCN(C(=S)NCc2ccccc2)CC1,125 µM,> 125 µM,> 125 µM,> 20,> 40,251 µM,> 125 µM,125 µM,> 125 µM,> 125 µM,1.3 - 11.2,> 125 µM,125 µM,> 125 µM,> 125 µM,> 5 mM
OC(Cn1cncn1)(Cn1cncn1)c1ccc(F)cc1F [FLUCONAZOLE],> 105 µM,6.53 µM,3.26 µM,–,–,–,1.63 µM,–,0.39 µM,3.26 µM,–,6.53 µM,6.53 µM,13.1 µM,–,–
CSC(=S)N1CCN(C(=S)SC(=S)N(C)C)CC1,147 µM,> 147 µM,> 147 µM,> 7,> 17,735 µM,> 147 µM,294 µM,> 147 µM,> 147 µM,–,36.8 µM,147 µM,> 147 µM,> 147 µM,> 5 mM
CCN(CC)C(=S)SC(=S)N(C)C,26.5 µM,106 µM,53 µM,> 47,> 94,106 µM,53 µM,53 µM,> 212 µM,> 212 µM,1.5 - 3.8,26.5 µM,26.5 µM,> 212 µM,106 µM,> 5 mM
CN(C)C(=S)SC(=S)N1CCN(C(=S)NC2CCCCC2)CC1,128 µM,> 128 µM,> 128 µM,> 79,> 161,63.9 µM,> 128 µM,32 µM,> 128 µM,> 128 µM,1.3 - 11.2,128 µM,128 µM,> 128 µM,> 128 µM,> 5 mM
CN(C)C(=S)SC(=S)N(C)C [BIS(DIMETHYLAMINETHIOCARBONYL)MONOSULFIDE],60.1 µM,240 µM,120 µM,> 20,> 83,240 µM,60.1 µM,60.1 µM,120 µM,120 µM,1.3 - 11.2,120 µM,60.1 µM,60.1 µM,120 µM,> 5 mM
CCCCNC(=S)N1CCN(C(=S)SC(=S)N(C)C)CC1,137 µM,> 137 µM,137 µM,20,41,137 µM,> 137 µM,68.5 µM,> 137 µM,> 137 µM,1.3 - 11.2,137 µM,137 µM,> 137 µM,> 137 µM,2.84 mM
CN(C)C(=S)SC(=S)N1CCN(c2cccc(Cl)c2Cl)CC1,15.9 µM,127 µM,31.7 µM,12,25,127 µM,> 127 µM,63.5 µM,> 127 µM,> 127 µM,1.3 - 9.5,31.7 µM,15.9 µM,> 127 µM,63.5 µM,1.59 mM
COc1ccccc1N1CCN(C(=S)SC(=S)N(C)C)CC1,140 µM,> 140 µM,> 140 µM,6,15,702 µM,70.2 µM,281 µM,> 140 µM,> 140 µM,1.3 - 9.5,70.2 µM,140 µM,> 140 µM,140 µM,4.33 mM
CN(C)C(=S)SC(=S)N1CCN(c2ccccc2)CC1,76.7 µM,76.7 µM,38.3 µM,21,42,76.7 µM,> 153 µM,38.3 µM,> 153 µM,> 153 µM,1.3 - 9.5,76.7 µM,76.7 µM,> 153 µM,> 153 µM,1.61 mM
CN(C)C(=S)SC(=S)N1CCN(C(=S)SCCCC#N)CC1,127 µM,> 127 µM,> 127 µM,> 39,> 79,127 µM,> 127 µM,63.6 µM,> 127 µM,> 127 µM,1.3 - 11.2,> 127 µM,127 µM,> 127 µM,> 127 µM,> 5 mM
CN(C)C(=S)SC(=S)N1CCN(C(=O)NC2CCCCC2)CC1,133 µM,> 133 µM,> 133 µM,> 18,> 37,267 µM,> 133 µM,133 µM,> 133 µM,> 133 µM,1.3 - 11.2,133 µM,133 µM,> 133 µM,> 133 µM,> 5 mM
CN(C)C(=S)SC(=S)N1CCN(C(=S)SCc2ccccc2)CC1,60.1 µM,60.1 µM,30 µM,> 41,> 83,120 µM,30 µM,60.1 µM,120 µM,> 120 µM,1.3 - 11.2,7.5 µM,60.1 µM,120 µM,120 µM,> 5 mM
CCCCSC(=S)N1CCN(C(=S)SC(=S)N(C)C)CC1,32.7 µM,65.3 µM,16.3 µM,> 7,> 19,654 µM,32.7 µM,262 µM,131 µM,> 131 µM,–,8.16 µM,32.7 µM,131 µM,131 µM,> 5 mM
CN(C)C(=S)SC(=S)N1CCCC1,53.4 µM,214 µM,107 µM,29,115,107 µM,53.4 µM,26.7 µM,26.7 µM,53.4 µM,1.5 - 3.8,107 µM,53.4 µM,53.4 µM,53.4 µM,3.09 mM
CN(C)C(=S)SC(=S)N1CCOCC1,100 µM,200 µM,200 µM,10,40,400 µM,100 µM,100 µM,50 µM,25 µM,–,200 µM,100 µM,100 µM,50 µM,4 mM
CN(C)C(=S)SC(=S)N1CCN(c2cccc(Cl)c2)CC1,34.7 µM,139 µM,34.7 µM,18,36,278 µM,> 139 µM,139 µM,> 139 µM,> 139 µM,1.3 - 9.5,8.66 µM,34.7 µM,> 139 µM,69.3 µM,> 5 mM
